Results on 3 molecules are retold here after ChEMBL document CHEMBL2150981, “Discovery and optimization of benzotriazine di-N-oxides targeting replicating and nonreplicating Mycobacterium tuberculosis” (J Med Chem, 2012).

Structures are written as SMILES. ≈ marks a conversion by molar mass, not a printed value.

The subject of one data set is Plasma. Kind of data set: Plasma concentration in Balb/c mouse at 100 mg/kg, po at 24 hrs. It counts as ADME, organism-based. Details: dose 100 mg/kg, route oral. Particulars: in vivo, BLD = below limit of detection. In a few lines: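 Single oral gavage dose of 100 mg/kg to female mice, three mice per time point. Blood was drawn at 5, 15, 30, 60 min and 2, 4, 6, 8 and 24 h and processed to plasma for analysis. Noncompartmental PK analysis.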

In data set [1] the test system is Mycobacterium tuberculosis. The data set can be described thus: Antitubercular activity against Mycobacterium tuberculosis H37Rv isolate ITR after 7 days by luminescence spectrometry. It counts as functional. The settings on record: 168 h.
Data set [2] in a line: Selectivity index, ratio of CC50 for Vero cells to MIC90 for Mycobacterium tuberculosis H37Rv isolate SRI. It counts as functional.
The test system of data set [3] is Mycobacterium tuberculosis. The data set can be described thus: Antitubercular activity against Mycobacterium tuberculosis H37Rv incubated for 10 days in anaerobic condition followed by 48 hrs incubation in aerobic condition by LORA assay. It counts as functional.
Data set [4] relates to Mycobacterium tuberculosis. Kind of data set: Antitubercular activity against Mycobacterium tuberculosis H37Rv isolate SRI after 5 days by resazurin-based microplate assay. It counts as functional. The settings on record: 120 h.
The test system of data set [5] is Mycobacterium tuberculosis. The data set can be described thus: Antitubercular activity against p-amino-salicyclic acid-resistant Mycobacterium tuberculosis ATCC 35821 after 5 days by resazurin-based microplate assay. It counts as functional. Particulars: ATCC 35821, 120 h. In a few lines:
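Mid-log cultures grown in 7H9 with glycerol, Tween-80 and ADC. Compounds in DMSO were tested two-fold from […] against ~10^5 CFU/mL, 37°C for 5 d. Resazurin was then added for a further 2 d, and fluorescence read at ex 530/em 590 with visual confirmation. MIC was the lowest concentration inhibiting 90% of growth. Final DMSO 0.625%; two-fold variation taken as assay error.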
In general terms: Alamar Blue is a resazurin reagent that responds to reducing activity.

The nature of data set [6]: Solubility of the compound in 0.9% saline solution after 48 hrs by shake flask method at pH 7.4. It counts as physicochemical. An outline of the steps:
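Shake-flask method in triplicate: ~20 mg of ground compound in 5 mL 0.9% saline pH 7.4, stirred at 25°C for 48 h. The sample was filtered through 0.45 µm PVDF and the filtrate quantified by HPLC at each compound's absorption maximum against a per-compound standard curve (R² > 0.99).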

Data set [7] concerns L5178Y. The data set can be described thus: Mutagenicity against mouse L5178Y cells at 100 ug/mL after 4 hrs by MOLY assay in absence of S9 fraction. It counts as toxicity, cell-based. In a few lines:
(§1)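 Mouse lymphoma tk+/- → tk-/- forward mutation assay, 4 h or 24 h exposure, with or without Aroclor 1254-induced rat-liver S9. Endpoints were suspension and relative total growth, relative cloning efficiency, mutation frequency, and small TFT-resistant colonies (<0.6 mm). A call was positive for significant mutation-frequency induction; induction only slightly above 40 × 10^-6 net over mean solvent control was considered biologically negative.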

Data set [8] concerns L5178Y. The data set can be described thus: Mutagenicity against mouse L5178Y cells at 10 ug/mL after 4 hrs by MOLY assay in presence of S9 fraction. It counts as toxicity, cell-based. Particulars: s9, 4 h. An outline of the steps: as §1
Data set [9] deals with L5178Y. Kind of data set: Mutagenicity against mouse L5178Y cells at 100 ug/mL after 4 hrs by MOLY assay in presence of S9 fraction. It counts as toxicity, cell-based. Particulars: s9, 4 h. In a few lines: as §1
Data set [10] relates to L5178Y. Kind of data set: Mutagenicity against mouse L5178Y cells at 50 ug/mL after 4 hrs by MOLY assay in presence of S9 fraction. It counts as toxicity, cell-based. The settings on record: s9, 4 h. In a few lines:
as §1

A further data set concerns Vero. The data set can be described thus: Cytotoxicity against african green monkey Vero cells after 72 hrs by CellTiterGlo assay. The settings on record: chlorocebus sabaeus, vero, 72 h. A general note: In ATP-based viability assays light output follows the ATP content of the culture.
In data set [11] the test system is L5178Y. The data set can be described thus: Mutagenicity against mouse L5178Y cells at 50 ug/mL after 4 hrs by MOLY assay in absence of S9 fraction. It counts as toxicity, cell-based. An outline of the steps:
as §1

In data set [12] the test system is Salmonella typhimurium. Kind of data set: Mutagenicity in Salmonella typhimurium TA100 assessed as increase in number of revertant colonies by Ames test in presence of S9 fraction. It counts as toxicity, organism-based. The settings on record: salmonella enterica subsp. enterica serovar typhimurium. An outline of the steps:
(§2)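 Plate-incorporation Ames test in Salmonella typhimurium TA98 and TA100, with and without an Aroclor 1254-induced rat-liver metabolic activation system containing 10% S9. Revertant colonies counted per plate, with means and standard deviations and background lawn condition recorded.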

For data set [13], the system named is L5178Y. Kind of data set: Mutagenicity against mouse L5178Y cells at 10 ug/mL after 4 hrs by MOLY assay in absence of S9 fraction. It counts as toxicity, cell-based. An outline of the steps: as §1
In data set [14] the test system is Salmonella typhimurium. The data set can be described thus: Mutagenicity in Salmonella typhimurium TA98 assessed as increase in number of revertant colonies by Ames test in absence of S9 fraction. The settings on record: salmonella enterica subsp. enterica serovar typhimurium. It counts as toxicity, organism-based. An outline of the steps: as §2
A general note: The Ames test uses bacterial strains that need an amino acid and regain growth without it when mutated back.

For data set [15], the system named is Salmonella typhimurium. The data set can be described thus: Mutagenicity in Salmonella typhimurium TA100 assessed as increase in number of revertant colonies by Ames test in absence of S9 fraction. It counts as toxicity, organism-based. The settings on record: salmonella enterica subsp. enterica serovar typhimurium. An outline of the steps: as §2
In data set [16] the test system is L5178Y. Kind of data set: Mutagenicity against mouse L5178Y cells at 25 ug/mL after 4 hrs by MOLY assay in absence of S9 fraction. It counts as toxicity, cell-based. In a few lines: as §1
Data set [17] relates to Salmonella typhimurium. The data set can be described thus: Mutagenicity in Salmonella typhimurium TA98 assessed as increase in number of revertant colonies by Ames test in presence of S9 fraction. It counts as toxicity, organism-based. Particulars: salmonella enterica subsp. enterica serovar typhimurium. An outline of the steps: as §2
Data set [18] deals with L5178Y. Kind of data set: Mutagenicity against mouse L5178Y cells at 25 ug/mL after 4 hrs by MOLY assay in presence of S9 fraction. The settings on record: s9, 4 h. It counts as toxicity, cell-based. In a few lines:
as §1

The subject of data set [19] is L5178Y. Kind of data set: Mutagenicity against mouse L5178Y cells at 25 ug/mL after 24 hrs by MOLY assay in absence of S9 fraction. It counts as toxicity, cell-based. In a few lines:
as §1

Data set [20] has as its system L5178Y. The data set can be described thus: Mutagenicity against mouse L5178Y cells at 10 ug/mL after 24 hrs by MOLY assay in absence of S9 fraction. It counts as toxicity, cell-based. An outline of the steps: as §1

By MIC90 is commonly meant the lowest concentration that inhibits either 90% of growth or 90% of the strains tested, depending on the study. By solubility (thermodynamic) is commonly meant the concentration in solution at equilibrium with solid. In general, CC50 refers to the concentration that lowers cell viability or growth by half.

On to `CCNc1n[n+]([O-])c2ccccc2[n+]1[O-]`, for which, in the data set on Plasma, the Cp entry is recorded as “BLD”. Further, the MIC90 in [1] stood at 0.57 mg/L (≈ 2.76 µM); in data set [3], 0.37 mg/L (≈ 1.79 µM); in [4] it was 1.2 mg/L (≈ 5.82 µM); in [5], 1.2 mg/L (≈ 5.82 µM). Besides, the “Selectivity Index” value in data set [2] was 17. The molecule further displayed a thermodynamic solubility at 48 h in data set [6] of 1.35 mg/mL (≈ 6550 µM).
For the molecule `CCNc1n[n+]([O-])c2cc3c(cc2[n+]1[O-])CCC3`, the Activity result in the data set with L5178Y [7] is reported as “Toxic”; with L5178Y [8], “Toxic”; in the data set with L5178Y [9], “Toxic”; in the data set with L5178Y [10], “Toxic”; in the data set on L5178Y [11], “Toxic”; in the data set on Salmonella typhimurium [12] it was “Dose-dependent effect”. Also, the Activity entry with L5178Y [13] was “Toxic”; in the data set with Salmonella typhimurium [14] it was “Dose-dependent effect”; in the data set with Salmonella typhimurium [15], “Dose-dependent effect”; in the data set on L5178Y [16], “Toxic”; in the data set with Salmonella typhimurium [17], “Dose-dependent effect”; in the data set on L5178Y [18] it was “Toxic”. The MIC90 in [1] worked out at 0.95 mg/L (≈ 3.86 µM); in data set [3] it was 0.83 mg/L (≈ 3.37 µM); in [4], 1.2 mg/L (≈ 4.87 µM); in data set [5], 1.2 mg/L (≈ 4.87 µM). For the same molecule, the “Selectivity Index” value in data set [2] turned out to be 29. In addition, the cytotoxic concentration (CC50) in the data set with Vero came out at 36 mg/L (≈ 146 µM).
Consider `[O-][n+]1nc(N2CCCC2)[n+]([O-])c2cc3c(cc21)CCC3`, for which the Cp result in the data set with Plasma is “BLD”. Moreover, the Activity result in the data set on L5178Y [7], in the data set with L5178Y [8], in the data set with L5178Y [9], with L5178Y [10], in the data set on L5178Y [11] and in the data set on L5178Y [19] was “Non-toxic” in each case. The Activity entry is reported as “Dose-dependent effect” in the data set with Salmonella typhimurium [12]; “Non-toxic” with L5178Y [13]; “Dose-dependent effect” in the data set with Salmonella typhimurium [14]; “Dose-dependent effect” in the data set on Salmonella typhimurium [15]; “Non-toxic” in the data set on L5178Y [16]; “Dose-dependent effect” with Salmonella typhimurium [17]. Further, the Activity result in the data set with L5178Y [20] and in the data set with L5178Y [18] was “Non-toxic” throughout. For the same molecule, the MIC90 stood at 0.46 mg/L (≈ 1.69 µM) in data set [1], 0.99 mg/L (≈ 3.64 µM) in data set [3], 0.31 mg/L (≈ 1.14 µM) in [4] and 0.31 mg/L (≈ 1.14 µM) in data set [5]. For the same molecule, the “Selectivity Index” value in data set [2] was 80. Further, in the data set on Vero, the CC50 was found to be 25 mg/L (≈ 91.8 µM). The molecule also displayed a thermodynamic solubility at 48 h in data set [6] of 0.28 mg/mL (≈ 1030 µM).
